Data set [1] is described as follows: Cell Titer-Glo cell viability assay. In kind it is cell-based. Particulars: human, Huh-7.5 cells. Put shortly:
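Huh-7.5 cells carrying a stable HCV Renilla luciferase replicon, seeded at 10 000 cells/well, attached 4–5 h in DMEM with 10% FBS, glutamine, penicillin/streptomycin and non-essential amino acids. Test compound added in DMSO (0.5% final). Incubated 72 h at 37°C, 5% CO2. Cells washed, lysed by shaking in medium plus CellTiter-Glo, 30 min at 23°C. Luminescence read 1 s, normalized to DMSO-only. Triplicates.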
(ATP-based viability assays read luminescence as a measure of living cells.)

For data set [2], the target named is T1, HCV NS3h (Hepatitis C virus genotype 1b, UniProt Q9WMX2). Description: NS3h molecular beacon-based helicase assay. It counts as biochemical. Particulars: for IC50: n=3.
For data set [3], the target named is T1, HCV NS3h. As to the kind of experiment: biochemical. It counts as binding. Conditions: for Cy5-dT15-NS3h Binding % Inhibition (LOPAC screen): LOPAC samples at 100 µM, 100 µM.
Another data set has as its target T2, NS3h (Hepatitis C virus genotype 1b, UniProt Q9WMX2).
T2 sequence (Q9WMX2 1193-1657 limits assumed): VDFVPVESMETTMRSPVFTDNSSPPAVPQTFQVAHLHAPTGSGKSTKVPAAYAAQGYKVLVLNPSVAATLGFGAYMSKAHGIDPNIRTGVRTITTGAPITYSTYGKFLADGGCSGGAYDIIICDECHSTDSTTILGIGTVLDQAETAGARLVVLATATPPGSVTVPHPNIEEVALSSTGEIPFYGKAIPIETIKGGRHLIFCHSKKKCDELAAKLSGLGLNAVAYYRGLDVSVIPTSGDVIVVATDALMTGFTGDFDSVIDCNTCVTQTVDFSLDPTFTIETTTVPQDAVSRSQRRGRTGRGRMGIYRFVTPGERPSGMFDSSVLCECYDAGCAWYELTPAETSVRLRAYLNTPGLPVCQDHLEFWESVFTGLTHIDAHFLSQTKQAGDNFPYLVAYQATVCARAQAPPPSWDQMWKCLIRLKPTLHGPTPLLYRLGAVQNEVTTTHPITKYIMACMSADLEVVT
As to the kind of experiment: NS3h ATP hydrolysis. In kind it is biochemical. Particulars: preliminary.

The next data set deals with E. coli SSB (Escherichia coli, UniProt P0AGE0). As to the kind of experiment: Escherichia coli SSB FP assay. In kind it is binding.
E. coli SSB, sequence (P0AGE0 2-178 limits assumed): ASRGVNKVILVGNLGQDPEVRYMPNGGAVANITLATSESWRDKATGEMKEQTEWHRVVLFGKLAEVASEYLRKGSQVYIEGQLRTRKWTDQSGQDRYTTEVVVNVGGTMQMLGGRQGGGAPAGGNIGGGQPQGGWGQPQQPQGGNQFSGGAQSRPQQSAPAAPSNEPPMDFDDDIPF
For data set [4], the system named is HCV RLuc replicon in Huh7.5 cells. Description: HCV Renilla luciferase subgenomic replicon assay. It counts as cell-based. Particulars: Hepatitis C virus, Huh7.5, 72 h, read-out: HCV replicon IC50 ± SD.
For another data set, the target named is SSB (Escherichia coli, UniProt P0AGE0 1-178). As to the kind of experiment: fluorescence polarization.
SSB, sequence (P0AGE0 whole entry): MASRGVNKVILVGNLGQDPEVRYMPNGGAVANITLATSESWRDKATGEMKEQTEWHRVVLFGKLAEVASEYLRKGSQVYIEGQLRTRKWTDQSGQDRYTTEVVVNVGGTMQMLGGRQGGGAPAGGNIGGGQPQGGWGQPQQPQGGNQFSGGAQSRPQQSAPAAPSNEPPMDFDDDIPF
[5] abbreviates: NS3h helicase assays DNA IC50 ± SD, DNA substrate.
Setting [6] is: NS3h helicase assays RNA IC50 ± SD, RNA substrate.

Where a name gives a salt, the structure may show the parent alone.

For orientation: CC50 means the concentration giving 50% cytotoxicity. High values mean lower toxicity to the cells, low ones greater toxicity to the cells. As a reminder, the IC50 is the midpoint of a concentration-inhibition curve. Molecule `O=C(O)C1=CC(=C(c2ccc(O)c(C(=O)O)c2)c2ccc(O)c(C(=O)O)c2)C=CC1=O` [ATA, aurintricarboxylic acid] displayed a CC50 at 72 h in data set [1] greater than 100 µM. Moreover, the IC50 is 0.6 ± 0.1 µM on HCV NS3h [2] (setting [5]); 0.8 ± 0.2 µM at HCV NS3h [2] (setting [6]); 1.4 ± 0.1 µM on HCV NS3h [3]; 1 ± 0.1 µM against E. coli SSB; 98 ± 30 µM in data set [4]. Also, on HCV NS3h [3], the “Cy5-dT15-NS3h Binding % Inhibition (LOPAC screen)” value was “more than 60%”. For the same molecule, the “ability of NS3h to cleave ATP in the absence of DNA or RNA” value on NS3h is listed as “inhibits”.
As for `CN1CCN(c2ccc3[nH]c(-c4ccc5[nH]c(-c6ccc(O)cc6)nc5c4)nc3c2)CC1` [H33258], at HCV NS3h [3], the “effect on FP-based NS3h binding assay” value is given as “increased polarization”.
Consider `CCCN(CCCN(C)C)c1cc(/C=C2/Sc3ccccc3N2C)c2ccccc2[n+]1-c1ccccc1` [SYBR green I], for which the “effect on MBHA” value at HCV NS3h [2] is reported as “inhibit”.
Regarding `Cc1ccc(C(=O)Nc2ccc(S(=O)(=O)O)c3cc(S(=O)(=O)O)cc(S(=O)(=O)O)c23)cc1NC(=O)c1cccc(NC(=O)Nc2cccc(C(=O)Nc3cc(C(=O)Nc4ccc(S(=O)(=O)O)c5cc(S(=O)(=O)O)cc(S(=O)(=O)O)c45)ccc3C)c2)c1` [Suramin, suramin sodium salt], the CC50 at 72 h in data set [1] is greater than 50 µM. Besides, the IC50 at HCV NS3h [2] (setting [5]) was determined as 3.7 ± 0.7 µM; against HCV NS3h [2] (setting [6]) it was 8.9 ± 2 µM; on HCV NS3h [3], 3.6 ± 0.3 µM; on E. coli SSB, 0.3 µM; in data set [4], 38 ± 9.3 µM. For the same molecule, on HCV NS3h [3], the “Cy5-dT15-NS3h Binding % Inhibition (LOPAC screen)” value is “more than 60%”.
As for `CN1/C(=C/C=C/c2cc[n+](CCC[N+](C)(C)C)c3ccccc23)Sc2ccccc21.[I-].[I-]` [TO-PRO3], the “effect on FP-based NS3h binding assay” value at HCV NS3h [3] is on record as “increased polarization”.
Turning to `CC(=O)NCC(=O)O.CC(=O)NCC(=O)O.N=C(N)c1ccc(N=NNc2ccc(C(=N)N)cc2)cc1` [berenil], the “effect on MBHA” value at HCV NS3h [2] is on record as “inhibit”.
Regarding `Cn1cc(NC(=O)c2cc(NC(=O)CN=C(N)N)cn2C)cc1C(=O)NCCC(=N)N` [netropsin], at HCV NS3h [2], the “effect on MBHA” value is listed as “inhibit”.
`Nc1ccc2cc3ccc(N)cc3nc2c1` [proflavin]: at HCV NS3h [2], the “effect on MBHA” value is “inhibit”.
On to `Nc1ncnc2c1ncn2[C@@H]1O[C@H](COP(=O)(O)CP(=O)(O)OP(=O)([O-])[O-])[C@H](O)C1O.[Li+].[Li+]` (stereo partly drawn) [α,β-methylene ATP, alpha,beta-Methylene adenosine 5'-triphosphate dilithium], for which, on HCV NS3h [3], the “effect on FP-based NS3h binding assay” value is listed as “did not inhibit”.
For TTTTTTTTTTTTTTT (ssDNA) [Cy5-dT15], the “apparent K (half saturation)” value in the data set with SSB is 9.6 ± 2 nM.

(Values after paper PMC3458564 (Nucleic Acids Research, 2012).)
